# According to ChEMBL document CHEMBL3091355, “Designing and synthesis of novel antimicrobial heterocyclic analogs of fatty acids” (2013):
# How the values were obtained:
# Assay type in all cases: functional
# [1] = test system: Nakaseomyces glabratus; experiment: Antifungal activity against Candida glabrata after 20 hrs by agar dilution method
# [2] = test system: Candida tropicalis; experiment: Fungicidal activity against fluconazole, itraconazole-resistant Candida tropicalis clinical isolate by micro dilution method
# [3] = test system: Candida parapsilosis; experiment: Fungicidal activity against Candida parapsilosis clinical isolate by micro dilution method; conditions: Lodderomyces parapsilosis
# [4] = test system: Candida tropicalis; experiment: Fungicidal activity against Candida tropicalis clinical isolate by micro dilution method
# [5] = test system: Candida albicans; experiment: Fungicidal activity against Candida albicans clinical isolate by micro dilution method
# [6] = test system: Candida tropicalis; experiment: Antifungal activity against fluconazole, itraconazole-resistant Candida tropicalis clinical isolate after 20 hrs by agar dilution method
# Outline: (§1)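 Clinical Candida isolates purified and subcultured on SC, SCC and PDA media before testing. Compounds were dissolved in DMSO as a stock, then diluted into solid PDA medium to final concentrations of 0.0312 to 256.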
# [7] = test system: Candida albicans; experiment: Antifungal activity against fluconazole, itraconazole-resistant Candida albicans clinical isolate after 20 hrs by agar dilution method; outline: as §1
# [8] = test system: Candida parapsilosis; experiment: Antifungal activity against Candida parapsilosis clinical isolate after 20 hrs by agar dilution method; conditions: Lodderomyces parapsilosis
# [9] = test system: Candida tropicalis; experiment: Antifungal activity against Candida tropicalis clinical isolate after 20 hrs by agar dilution method
# [10] = test system: Candida albicans; experiment: Antifungal activity against Candida albicans clinical isolate after 20 hrs by agar dilution method
# [11] = test system: Candida dubliniensis; experiment: Fungicidal activity against Candida dubliniensis by micro dilution method
# [12] = test system: Pichia kudriavzevii; experiment: Fungicidal activity against Candida krusei by micro dilution method
# [13] = test system: Candida parapsilosis; experiment: Fungicidal activity against Candida parapsilosis by micro dilution method; conditions: Lodderomyces parapsilosis
# [14] = test system: Nakaseomyces glabratus; experiment: Fungicidal activity against Candida glabrata by micro dilution method
# [15] = test system: Candida tropicalis; experiment: Fungicidal activity against Candida tropicalis by micro dilution method
# [16] = test system: Candida albicans; experiment: Fungicidal activity against Candida albicans by micro dilution method
# [17] = test system: Candida dubliniensis; experiment: Antifungal activity against Candida dubliniensis after 20 hrs by agar dilution method
# [18] = test system: Pichia kudriavzevii; experiment: Antifungal activity against Candida krusei after 20 hrs by agar dilution method
# [19] = test system: Candida parapsilosis; experiment: Antifungal activity against Candida parapsilosis after 20 hrs by agar dilution method; conditions: Lodderomyces parapsilosis
# [20] = test system: Candida tropicalis; experiment: Antifungal activity against Candida tropicalis after 20 hrs by agar dilution method
# [21] = test system: Candida albicans; experiment: Antifungal activity against Candida albicans after 20 hrs by agar dilution method; outline: as §1
# [22] = test system: Escherichia coli; experiment: Bactericidal activity against Escherichia coli ATCC 25922 after 18 to 24 hrs; conditions: read-out: MBC99.9
# Outline: (§2)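 MBC taken as the lowest concentration that killed the bacteria completely.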
# [23] = test system: Klebsiella pneumoniae; experiment: Bactericidal activity against Klebsiella pneumoniae clinical isolate after 18 to 24 hrs; conditions: read-out: MBC99.9
# [24] = test system: Pseudomonas aeruginosa; experiment: Bactericidal activity against Pseudomonas aeruginosa ATCC 27853 after 18 to 24 hrs; conditions: read-out: MBC99.9; outline: as §2
# [25] = test system: Staphylococcus aureus; experiment: Bactericidal activity against Staphylococcus aureus after 18 to 24 hrs; conditions: read-out: MBC99.9; outline: as §2
# [26] = test system: Streptococcus pyogenes; experiment: Bactericidal activity against Streptococcus pyogenes clinical isolate after 18 to 24 hrs; conditions: read-out: MBC99.9
# [27] = test system: Escherichia coli; experiment: Antibacterial activity against Escherichia coli ATCC 25922 after 24 hrs by broth micro dilution method; conditions: ATCC 25922, 24 h
# Outline: (§3)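 MIC by broth microdilution; growth read visually and spectrophotometrically. MIC taken as the lowest concentration giving complete inhibition of bacterial growth.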
# [28] = test system: Klebsiella pneumoniae; experiment: Antibacterial activity against Klebsiella pneumoniae clinical isolate after 24 hrs by broth micro dilution method
# [29] = test system: Pseudomonas aeruginosa; experiment: Antibacterial activity against Pseudomonas aeruginosa ATCC 27853 after 24 hrs by broth micro dilution method; conditions: ATCC 27853, 24 h; outline: as §3
# [30] = test system: Staphylococcus aureus; experiment: Antibacterial activity against Staphylococcus aureus after 24 hrs by broth micro dilution method; outline: as §3
# [31] = test system: Streptococcus pyogenes; experiment: Antibacterial activity against Streptococcus pyogenes clinical isolate after 24 hrs by broth micro dilution method
# [32] = test system: Escherichia coli; experiment: Antibacterial activity against Escherichia coli ATCC 25922 after 24 hrs by disc diffusion method
# Outline: (§4)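 Disk diffusion on agar; activity measured as the halo zone of inhibition around the disk.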
# [33] = test system: Klebsiella pneumoniae; experiment: Antibacterial activity against Klebsiella pneumoniae clinical isolate after 24 hrs by disc diffusion method
# [34] = test system: Pseudomonas aeruginosa; experiment: Antibacterial activity against Pseudomonas aeruginosa ATCC 27853 after 24 hrs by disc diffusion method; outline: as §4
# [35] = test system: Staphylococcus aureus; experiment: Antibacterial activity against Staphylococcus aureus after 24 hrs by disc diffusion method; outline: as §4
# [36] = test system: Streptococcus pyogenes; experiment: Antibacterial activity against Streptococcus pyogenes clinical isolate after 24 hrs by disc diffusion method
# [37] = test system: Candida albicans; experiment: Fungicidal activity against fluconazole, itraconazole-resistant Candida albicans clinical isolate by micro dilution method
Compound,MIC90 [1] [µg/mL],MFC [3] [µg/mL],MFC [4] [µg/mL],MFC [5] [µg/mL],MIC90 [8] [µg/mL],MIC90 [9] [µg/mL],MIC90 [10] [µg/mL],MFC [11] [µg/mL],MFC [12] [µg/mL],MFC [13] [µg/mL],MFC [14] [µg/mL],MFC [15] [µg/mL],MFC [16] [µg/mL],MIC90 [17] [µg/mL],MIC90 [18] [µg/mL],MIC90 [19] [µg/mL],MIC90 [20] [µg/mL],MIC90 [21] [µg/mL],diameter of the inhibition zone (DIZ) [32] [mm],diameter of the inhibition zone (DIZ) [34] [mm],other results
CCCCCCCCC1C(CCC)=NOC1CCCCCCCC(=O)OC (stereo unspecified),128,> 256,> 256,> 256,128,128,128,> 256,> 256,> 256,> 256,> 256,256,128,> 256,> 256,128,128,26.7,31.3,MFC [2]: 128 µg/mL; MIC90 [6]: > 256 µg/mL; MIC90 [7]: > 256 µg/mL; MBC [22]: 50 µg/mL; MBC [23]: 100 µg/mL; MBC [24]: 50 µg/mL; MBC [25]: 100 µg/mL; MBC [26]: 50 µg/mL; MIC [27]: 25 µg/mL; MIC [28]: 25 µg/mL; MIC [29]: 25 µg/mL; MIC [30]: 25 µg/mL; MIC [31]: 25 µg/mL; diameter of the inhibition zone (DIZ) [33]: 18.5 mm; diameter of the inhibition zone (DIZ) [35]: 21.6 mm; diameter of the inhibition zone (DIZ) [36]: 22.3 mm
OC(Cn1cncn1)(Cn1cncn1)c1ccc(F)cc1F [FLUCONAZOLE],8,1,256,> 256,0.5,16,8,> 256,> 256,32,128,256,> 256,2,32,4,32,> 256,,,
CCCc1cc(CCCCCCCCC(=O)O)on1,128,> 256,> 256,> 256,256,128,> 256,256,> 256,> 256,> 256,> 256,> 256,128,> 256,128,> 256,> 256,25.7,31.2,MBC [22]: 100 µg/mL; MBC [23]: > 100 µg/mL; MBC [24]: > 100 µg/mL; MBC [25]: 100 µg/mL; MBC [26]: 100 µg/mL; MIC [27]: 50 µg/mL; MIC [28]: 50 µg/mL; MIC [29]: 100 µg/mL; MIC [30]: 50 µg/mL; MIC [31]: 50 µg/mL; diameter of the inhibition zone (DIZ) [33]: 18.3 mm; diameter of the inhibition zone (DIZ) [35]: 19.2 mm; diameter of the inhibition zone (DIZ) [36]: 21.6 mm
O=C(O)c1cn(C2CC2)c2cc(N3CCNCC3)c(F)cc2c1=O [CIPROFLOXACIN],,,,,,,,,,,,,,,,,,,27,32,diameter of the inhibition zone (DIZ) [35]: 22 mm
CCCCCC1C(CCC)=NOC1CC[C@H](O)CCCCCCCC(=O)OC (stereo partly specified),64,> 256,> 128,256,128,64,64,> 256,> 256,> 256,128,> 256,> 256,128,128,32,128,128,26.5,31.8,MIC90 [6]: > 256 µg/mL; MIC90 [7]: > 256 µg/mL; MBC [22]: 100 µg/mL; MBC [23]: 100 µg/mL; MBC [24]: 100 µg/mL; MBC [25]: 100 µg/mL; MBC [26]: 50 µg/mL; MIC [27]: 25 µg/mL; MIC [28]: 25 µg/mL; MIC [29]: 50 µg/mL; MIC [30]: 25 µg/mL; MIC [31]: 25 µg/mL; diameter of the inhibition zone (DIZ) [33]: 18.9 mm; diameter of the inhibition zone (DIZ) [35]: 20.8 mm; diameter of the inhibition zone (DIZ) [36]: 22.4 mm
CCCC1=NOC(CCCCCCCCC(=O)OC)C1 (stereo unspecified),> 256,> 256,128,128,> 256,> 256,> 256,> 256,> 256,> 256,> 256,> 256,> 256,> 256,> 256,> 256,> 256,> 256,25.1,30.1,MBC [22]: > 100 µg/mL; MBC [23]: > 100 µg/mL; MBC [24]: > 100 µg/mL; MBC [25]: > 100 µg/mL; MBC [26]: 100 µg/mL; MIC [27]: 100 µg/mL; MIC [28]: 100 µg/mL; MIC [29]: 100 µg/mL; MIC [30]: 50 µg/mL; MIC [31]: 50 µg/mL; diameter of the inhibition zone (DIZ) [33]: 17.1 mm; diameter of the inhibition zone (DIZ) [35]: 18.1 mm; diameter of the inhibition zone (DIZ) [36]: 20.2 mm
CCCCCC[C@@H](O)CC1C(CCC)=NOC1CCCCCCCC(=O)OC (stereo partly specified),32,> 256,256,256,128,64,32,256,128,128,256,> 256,256,32,64,32,64,128,27.6,32.5,MFC [37]: > 256 µg/mL; MIC90 [6]: > 256 µg/mL; MIC90 [7]: 128 µg/mL; MBC [22]: 50 µg/mL; MBC [23]: 100 µg/mL; MBC [24]: 50 µg/mL; MBC [25]: 50 µg/mL; MBC [26]: 50 µg/mL; MIC [27]: 25 µg/mL; MIC [28]: 25 µg/mL; MIC [29]: 25 µg/mL; MIC [30]: 25 µg/mL; MIC [31]: 25 µg/mL; diameter of the inhibition zone (DIZ) [33]: 19.2 mm; diameter of the inhibition zone (DIZ) [35]: 22.6 mm; diameter of the inhibition zone (DIZ) [36]: 23.2 mm
CCC(C)n1ncn(-c2ccc(N3CCN(c4ccc(OCC5COC(Cn6cncn6)(c6ccc(Cl)cc6Cl)O5)cc4)CC3)cc2)c1=O (stereo unspecified) [ITRACONAZOLE],0.12,,> 256,> 256,0.25,1,0.12,> 256,0.12,0.5,> 256,> 256,> 256,> 256,0.6,0.6,> 256,> 256,,,
